Measurements as given in the EternaBench riboswitch data.

System: MS2 coat protein
Assay: apparent Kd, MS2 coat protein; higher = weaker binding; RNA-MaP array; FMN 200 µM where present
How it was run: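 On Illumina sequencing-chip clusters, designs were transcribed by stalled E. coli RNA polymerase and titrated with SNAP-549-labelled MS2 coat protein (0.7 or 1.5 nM, doubling to 3 µM), without and then with constant ligand, in 100 mM Tris-HCl pH 7.5, 80 mM KCl, 4 mM MgCl2, BSA, DTT, yeast tRNA and Tween-20. Apparent Kd is the median of filtered per-cluster curve fits to green signal normalised to red-channel RNA signal and control-cluster median Fmax.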

[1] = designed as: OFF switch for flavin mononucleotide, no ligand
[2] = ligand present: flavin mononucleotide, designed as: OFF switch for flavin mononucleotide
[3] = designed as: ON switch for flavin mononucleotide, no ligand
[4] = ligand present: flavin mononucleotide, designed as: ON switch for flavin mononucleotide

Sequence | apparent Kd [1] | apparent Kd [2] | apparent Kd [3] | apparent Kd [4]
AAGAAACAUGAGGAUCACCCAUGUGAGGAUAUGAAAAAGAAAAGAAAAGAAAGAAGGUUCAGAAGGCACAAAGG | 32.8 nM | 64.8 nM |  | 
AAGAAACAUGAGGAUCACCCAUGUGAGGAUAUGCAAGAAAGAAAGAAAGAAAGAAGAAGCAGAAGGCACAAAGG | 25.8 nM | 49.7 nM |  | 
AAGAAACAUGAGGAUCACCCAUGUGAUAAUAUGGGAGGAUAUACAAAGACGAAAGUCGAAGUAGAAGGCCUAUGAA |  |  | 52.3 nM | 43.2 nM
AAGAAAGAAACGUAGGAUAUCAAGAAUAUAACAUGAGGAUCACCCAUGUAAAUACGAAAGUAUAAUGAGAAGGAUGGAUGAUCUUC |  |  | 102 nM | 83.4 nM
AAGAAAGUAUUGCGAGGGUAGGAGCAGGAUAUCCCAUUGGCCCUCACAUGAGGAUCACCCAUGUGGGAGAAGGGCUAUUACGUU | 6.51 nM | 13.2 nM |  | 
AAGAACAUUGACAUGAGGAUCACCCAUGUUGCAGCUAGCUACAGAAGGCACGCGGUACCAAAGGGUGAGGAUAUGUAGGGCCAU |  |  | 93.4 nM | 17.2 nM
AAGAAGCUCACAGGAUAUCAGUAUAUGCGAUCACACGUAUUAAUGAACUGCUGAGAAGGGUGAGACAUGAGGAUCACCCAUGUA |  |  | 446 nM | 238 nM
AAGAAGGACGCAGGAUAUCCAGGACCUCCCGCAGGAGAAGGGCGAGACACGUGGAUCACCCAGACAUGAGGAUCACCCAUGUAG | 15.6 nM | 14.2 nM |  | 
AAGAAGGACGCAGGAUAUCCAGGACCUCCCGCAGGAGAAGGGCGAGACAUGAGGAUCACCCAGACAUGAGGAUCACCCAUGUAG | 37.4 nM | 37.1 nM |  | 
AAGAAGGACGCAGGAUAUCCAGGACCUCCCGCAGGAGAAGGGCGAGACAUGAGGAUCACCCAUACAUGAGGAUCACCCAUGUAA | 20.4 nM | 22.3 nM |  | 
AAGAAGGCAGGAUAUACAAAAUAAAAGAAAAGAAAGAAAGAACAUGAGGAUCACCCAUGUAGAAGGGUCAAGAA | 59.3 nM | 66.1 nM |  | 
AAGAAGUGAGGAUAUGCUGCUCGUCACUUGCGUGAUGAGUAGCAGAAGGCACAUGAGGAUCACCCAUGUGGAAA | 31.3 nM | 43.1 nM |  | 
AAGACUAGAGGAUAUACAUGAGGAUCACCCAUGUAACUGUCAGGAGACUGACGGAGAUGUAGAAGGCUAGUCAA | 17 nM | 34.1 nM |  | 
AAGAUCGGAGGAUAUGAAAGGCGUUACAUGAGGAUCACCCAUGUCGGUUUCAUGUUCGUCUCAGAAGGCCGACUCC | 84.7 nM | 311 nM |  | 
AAGAUGUGAGGAUAUCACGAGAGCGUCAAACGGACACUCUCUGAGAAGGCACAUGAGGAUCACCCAUGUCCAAA | 57.2 nM | 295 nM |  | 
AAGCACAGAGGAUAUACAUGGGUGAUAAAAAAAAUGUAAAAACAUGAGGAUCACCCAUGUAGAAGGCUGUGCAA | 22.6 nM | 16.5 nM |  | 
AAGCUCGUGUGAGGAUAUGCCGCCGUUUCGGCUGCAGAAGGUGCUACGUUACAUGAGGAUCACCCAUGUCUCUGUUGUUUCGUG |  |  | 23 nM | 22.3 nM
AAGGAACGAGGAUAUGCAGGUUGAGCUCGAGUUCGACCGGAACAUGAGGAUCACCCAUGUAGAAGGUGUAUCCC | 24.1 nM | 24.4 nM |  | 
AAGGAGUAAGGAUAUGCUGCUCGUCACUUGCGUGAUGAGUAGCAGAAGGUACAUGAGGAUCACCCAUGUAAAAA | 24.5 nM | 18.3 nM |  | 
AAGGAGUGAGGAUAUACAUGAGGAUCACCCAUGUUGAUGGAAACGUCAGAGAAAGAAGGUAGAAGGCACAAGAA | 56.7 nM | 58.5 nM |  | 
AAGGAUCGAGGAUAUACAUAGAUACAGAUACAUGUAUACGUACAUGAGGAUCACCCAUGUAGAAGGCGAUCAUA | 37.1 nM | 214 nM |  | 
AAGGCAAUGUCAUGCCCACCGGACAGAAGGCAAUGUGGGCAGCCCGACAUGAGGAUCACCCAUGUUGAGGAUAUGUCCCGUCCU | 2.72 nM | 2.85 nM |  | 

Sequence | apparent Kd [1] | apparent Kd [2] | apparent Kd [3] | apparent Kd [4]
AAGGUGUAAGGAUAUGCUGCUCGUCACUUGCGUGAUGAGUAGCAGAAGGUACAUGAGGAUCACCCAUGUAAAGA | 32.5 nM | 38.2 nM |  | 
AAGUAGGUAGGAUAUGCAUAGAUAUACAUUCAUGUGGAUUUACAUGAGGAUCACCCAUGUAGAAGGACCUAAUA | 37.5 nM | 136 nM |  | 
AAGUAUAGAGGAUAUAGUAAGUACUACAUGAGGAUCACCCAUGUUCUUCAUUACGUAUUUCUAGAAGGCUGAUAAA | 376 nM | 581 nM |  | 
AAGUCAGCAGGAUAUGCGAUGUUGUGCUAGAUAGCGUGACCACAUGAGGAUCACCCAUGUAGAAGGGCUGGCUA | 30.9 nM | 20.2 nM |  | 
AAGUCCAGAGGAUAUCAGACGCGGCACAUGAGGAUCACCCAUGUAUUCCCGUCUGCCGACUGAGAAGGUUGGAAAG | 12 nM | 17.8 nM |  | 
AAGUGCUAAGGAUAUAUAUGGAUAUACAUUUAUGUAGAACUACAUGAGGAUCACCCAUGUAGAAGGUAGCAAUA | 25.3 nM | 42.3 nM |  | 
AAGUGGUUUAUAUAUUUAGAUAUCAGAAGGCGUGACAUGAGGAUCACCCAUGUGGACUAACAUGACGAGGAUAUGACUAAUUGU | 30.4 nM | 39.8 nM |  | 
AAGUGUAUAGGAUAUGCGUGGAAAAGGUGUAUUCACUAGCGACAUGAGGAUCACCCAUGUAGAAGGGUAUGUAA | 124 nM | 64 nM |  | 
AAGUUGUCAGGAUAUCGUUAAUUUAGUUGUUUGUAUUAGUUCGAGAAGGGACAUGAGGAUCACCCAUGUUUGAA | 32.5 nM | 40.5 nM |  | 
AAGUUUGUACAAGGAUAUCAAUUGUUUCUAAAUUCAACAUGAGGAUCACCCAUGUAACAAUGGAGUGAGAAGGUGUGUGGGCAA |  |  | 419 nM | 423 nM
AAGUUUUUACAAGGAUAUCAAUUUUUUCUAAAUUCAACAUGAGGAUCACCCAUGUAACAAUGGAGUGAGAAGGUGUUUUGGCAA |  |  | 176 nM | 205 nM
AAUAAACUAGGAUAUACAUGAGGAUCACCCAUGUGUCGCCACGUGCUUGCUCACUCGUGUAGAAGGAGUACGGA | 38.5 nM | 73.1 nM |  | 
AAUAAACUCACAGGAUAUAGCAGAGGUCGCGUGAACUUACAGACGACGAUGCUAGAAGGGUGACCACAUGAGGAUCACCCAUGU |  |  | 591 nM | 151 nM
AAUAAACUCACAGGAUAUAGCAGAGGUCGCGUGAACUUACAGGCAACGAUGCUAGAAGGGUGACCACAUGAGGAUCACCCAUGU |  |  | 520 nM | 145 nM
AAUAAACUCACAGGAUAUAGCAGAUGUCGCGUGAACUUACAGGCGACGAGGCUAGAAGGGUGACCACAUGAGGAUCACCCAUGU |  |  | 738 nM | 103 nM
AAUAAACUCACAGGAUAUAGCAGAUGUCGCGUGAACUUACAGGCGACGAUGCUAGAAGGGUGACCACAUGAGGAUCACCCAUGU |  |  | 1200 nM | 142 nM
AAUAAACUCACAGGAUAUAGCAUAGGCCGCGUGAACUUACAGGCGACUAUGCUAGAAGGGUGACCACAUGAGGAUCACCCAUGU |  |  | 851 nM | 141 nM
AAUAACAGAGGAUAUACUAUUUUAUGUAUUUAUUAUUUUGAACAUGAGGAUCACCCAUGUAGAAGGCUGAAUAA | 22.7 nM | 21.7 nM |  | 
AAUAACAGAGGAUAUACUAUUUUAUGUGUUUAUUGUUUUAAACAUGAGGAUCACCCAUGUAGAAGGCUGAUUGA | 77.3 nM | 114 nM |  | 
AAUAACAGAGGAUAUACUAUUUUAUGUGUUUGUUAUUUUAAACAUGAGGAUCACCCAUGUAGAAGGCUGAUUGA | 46.7 nM | 46.6 nM |  | 
AAUAAGCUAGGAUAUACAUGAGGAUCACCCAUGUGAGGGCACGGCCGGCGCGGGCCCGGUAGAAGGAGUCAUAA | 28.6 nM | 23.6 nM |  | 
